In brackets after ≈: the same amount, converted by molar mass. Activity calls are given as the source filed them. No cut-off for these calls is given here.
Columns and labels:
IGROV-1 = experiment: Cytotoxicity against human IGROV1 cells assessed as growth inhibition at 10 uM after 48 hrs by SRB assay; type: functional; conditions: IGROV-1, 48 h, read-out: GI
Outline: (§1)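 NCI-60 one-dose primary screen run by the NCI Drug Evaluation Branch across the full 60-line panel. Single high-dose treatment with 48 h continuous drug exposure. Cell growth estimated by sulforhodamine B protein staining. Results given as percent growth of treated cells and expressed as percentage growth inhibition.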

MCF7 = experiment: Cytotoxicity against human MCF7 cells assessed as growth inhibition at 10 uM after 48 hrs by SRB assay; type: functional; conditions: MCF7, 48 h, read-out: GI; outline: as §1
Pseudomonas aeruginosa [1] = experiment: Antibacterial activity against Pseudomonas aeruginosa ATCC 27853 assessed as growth inhibition at 1 mg/mL after 24 hrs by agar-cup diffusion method; type: functional; conditions: ATCC 27853, 24 h, read-out: DIZ
Outline: (§2)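 Agar-cup diffusion: 1 mL of 6 h broth culture seeded per 100 mL molten sterile agar at 45 °C and poured into plates. 8 mm cups cut, each filled with 0.1 mL of 1 mg/mL test solution. Incubated 37 °C for 24 h, 48 h for C. albicans. DMSO control per organism. Inhibition zone diameter in mm, mean of three measurements.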

PC-3 = experiment: Cytotoxicity against human PC3 cells assessed as growth inhibition at 10 uM after 48 hrs by SRB assay; type: functional; conditions: PC-3, 48 h, read-out: GI; outline: as §1
Staphylococcus aureus [2] = experiment: Bactericidal activity against Staphylococcus aureus ATCC 6538 after 18 hrs; type: functional; conditions: ATCC 6538, 18 h
Outline: (§3)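 Continuation of the broth-dilution MIC test. A loopful from each tube without visible growth spread on a quarter of a Mueller-Hinton agar plate and incubated 18 h. Lowest concentration giving no growth on subculture taken as the MBC.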

NCI-H522 = experiment: Cytotoxicity against human NCI-H522 cells assessed as growth inhibition at 10 uM after 48 hrs by SRB assay; type: functional; conditions: NCI-H522, 48 h, read-out: GI; outline: as §1
NCI-H226 = experiment: Cytotoxicity against human NCI-H226 cells assessed as growth inhibition at 10 uM after 48 hrs by SRB assay; type: functional; conditions: NCI-H226, 48 h, read-out: GI; outline: as §1
Aspergillus niger = experiment: Antifungal activity against Aspergillus niger assessed as growth inhibition at 1 mg/mL after 24 hrs by agar-cup diffusion method; type: functional, organism-based; outline: as §2
HCT-116 = experiment: Cytotoxicity against human HCT116 cells assessed as growth inhibition at 10 uM after 48 hrs by SRB assay; type: functional; conditions: HCT-116, 48 h, read-out: GI; outline: as §1
SNB-75 = experiment: Cytotoxicity against human SNB75 cells assessed as growth inhibition at 10 uM after 48 hrs by SRB assay; type: functional; conditions: SNB-75, 48 h, read-out: GI; outline: as §1
Bacillus spizizenii [3] = experiment: Antibacterial activity against Bacillus subtilis ATCC 6633 assessed as growth inhibition at 1 mg/mL after 24 hrs by agar-cup diffusion method; type: functional; conditions: ATCC 6633, 24 h, read-out: DIZ; outline: as §2
[4] = Cytotoxicity against human UO31 cells assessed as growth inhibition at 10 uM after 48 hrs by SRB assay; type: functional; conditions: UO-31, 48 h, read-out: GI; outline: as §1
Staphylococcus aureus [5] = experiment: Antibacterial activity against Staphylococcus aureus ATCC 6538 assessed as growth inhibition after 48 hrs by two-fold serial dilution assay; type: functional; conditions: ATCC 6538, 48 h
Outline: (§4)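 Twofold serial broth dilution run on compounds giving inhibition zones of 13 mm or more. Organisms pre-grown in suitable broth at 37 °C, 24 h for bacteria and 48 h for fungi. Dilution series 200, 100, 50, 25, 12.5, 6.25. Each 5 mL tube inoculated with 0.1 mL and incubated 37 °C for 48 h. Tubes scored for presence or absence of growth.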

UACC-62 = experiment: Cytotoxicity against human UACC62 cells assessed as growth inhibition at 10 uM after 48 hrs by SRB assay; type: functional; conditions: UACC-62, 48 h, read-out: GI; outline: as §1
K562 = experiment: Cytotoxicity against human K562 cells assessed as growth inhibition at 10 uM after 48 hrs by SRB assay; type: functional; conditions: K562, 48 h, read-out: GI; outline: as §1
Pseudomonas aeruginosa [6] = experiment: Bactericidal activity against Pseudomonas aeruginosa ATCC 27853 after 18 hrs; type: functional; conditions: ATCC 27853, 18 h; outline: as §3
U-251 = experiment: Cytotoxicity against human U251 cells assessed as growth inhibition at 10 uM after 48 hrs by SRB assay; type: functional; conditions: U-251, 48 h, read-out: GI; outline: as §1
RPMI-8226 = experiment: Cytotoxicity against human RPMI8226 cells assessed as growth inhibition at 10 uM after 48 hrs by SRB assay; type: functional; conditions: RPMI-8226, 48 h, read-out: GI; outline: as §1
[7] = Cytotoxicity against human Hs578T cells assessed as growth inhibition at 10 uM after 48 hrs by SRB assay; type: functional; conditions: Hs-578T, read-out: GI; outline: as §1
Escherichia coli [8] = experiment: Bactericidal activity against Escherichia coli ATCC 25922 after 18 hrs; type: functional; conditions: ATCC 25922, 18 h; outline: as §3
Escherichia coli [9] = experiment: Antibacterial activity against Escherichia coli ATCC 25922 assessed as growth inhibition after 48 hrs by two-fold serial dilution assay; type: functional; conditions: ATCC 25922, 48 h; outline: as §4
SK-MEL-5 = experiment: Cytotoxicity against human SK-MEL-5 cells assessed as growth inhibition at 10 uM after 48 hrs by SRB assay; type: functional; conditions: SK-MEL-5, 48 h, read-out: GI; outline: as §1
HCT-15 = experiment: Cytotoxicity against human HCT15 cells assessed as growth inhibition at 10 uM after 48 hrs by SRB assay; type: functional; conditions: HCT-15, 48 h, read-out: GI; outline: as §1
Bacillus spizizenii [10] = experiment: Antibacterial activity against Bacillus subtilis ATCC 6633 assessed as growth inhibition after 48 hrs by two-fold serial dilution assay; type: functional; conditions: ATCC 6633, 48 h; outline: as §4
Staphylococcus aureus [11] = experiment: Antibacterial activity against Staphylococcus aureus ATCC 6538 assessed as growth inhibition at 1 mg/mL after 24 hrs by agar-cup diffusion method; type: functional; conditions: ATCC 6538, 24 h, read-out: DIZ; outline: as §2
T47D = experiment: Cytotoxicity against human T47D cells assessed as growth inhibition at 10 uM after 48 hrs by SRB assay; type: functional; conditions: read-out: GI; outline: as §1
Pseudomonas aeruginosa [12] = experiment: Antibacterial activity against Pseudomonas aeruginosa ATCC 27853 assessed as growth inhibition after 48 hrs by two-fold serial dilution assay; type: functional; conditions: ATCC 27853, 48 h; outline: as §4
CCRF-CEM = experiment: Cytotoxicity against human CCRF-CEM cells assessed as growth inhibition at 10 uM after 48 hrs by SRB assay; type: functional; conditions: read-out: GI; outline: as §1
MDA-MB-468 = experiment: Cytotoxicity against human MDA-MB-468 cells assessed as growth inhibition at 10 uM after 48 hrs by SRB assay; type: functional; conditions: MDA-MB-468, 48 h, read-out: GI; outline: as §1
HCC 2998 = experiment: Cytotoxicity against human HCC2998 cells assessed as growth inhibition at 10 uM after 48 hrs by SRB assay; type: functional; conditions: HCC 2998, 48 h, read-out: GI; outline: as §1
SK-MEL-2 = experiment: Cytotoxicity against human SK-MEL-2 cells assessed as growth inhibition at 10 uM after 48 hrs by SRB assay; type: functional; conditions: SK-MEL-2, 48 h, read-out: GI; outline: as §1
A498 = experiment: Cytotoxicity against human A498 cells assessed as growth inhibition at 10 uM after 48 hrs by SRB assay; type: functional; conditions: A498, 48 h, read-out: GI; outline: as §1

Row | MIC (Staphylococcus aureus [5]) | Structure (SMILES) | inhibition of growth at 10 µM (IGROV-1) | inhibition of growth at 10 µM (MCF7) | zone of inhibition at 1000 µg/mL (Pseudomonas aeruginosa [1]) | inhibition of growth at 10 µM (PC-3) | MBC (Staphylococcus aureus [2]) | inhibition of growth at 10 µM (NCI-H522) | inhibition of growth at 10 µM (NCI-H226) | growth inhibition (GI) (Aspergillus niger) | inhibition of growth at 10 µM (HCT-116) | inhibition of growth at 10 µM (SNB-75) | zone of inhibition at 1000 µg/mL (Bacillus spizizenii [3]) | inhibition of growth at 10 µM [4] | inhibition of growth at 10 µM (UACC-62) | inhibition of growth at 10 µM (K562) | MBC (Pseudomonas aeruginosa [6]) | inhibition of growth at 10 µM (U-251) | inhibition of growth at 10 µM (RPMI-8226) | inhibition of growth at 10 µM [7] | MBC (Escherichia coli [8]) | further results
1 | 25 µg/mL (≈ 81.9 µM) | CCOC(=O)c1sc(NC(=O)Nc2ccccc2)nc1C | 72.9% | 7.17% | > 13 mm | 4.18% | 25 µg/mL (≈ 81.9 µM) | 2.64% | 11.3% | inactive | 16.3% | 47.2% | > 13 mm | 16.1% | 20% | 39% | 100 µg/mL (≈ 327 µM) | 9.58% | 22.8% | 6.4% | 25 µg/mL (≈ 81.9 µM) | MIC (Escherichia coli [9]): 25 µg/mL (≈ 81.9 µM); inhibition of growth at 10 µM (SK-MEL-5): 4.58%; inhibition of growth at 10 µM (HCT-15): < 10%; MIC (Bacillus spizizenii [10]): 50 µg/mL (≈ 164 µM); zone of inhibition at 1000 µg/mL (Staphylococcus aureus [11]): > 13 mm; inhibition of growth at 10 µM (T47D): 12.6%; MIC (Pseudomonas aeruginosa [12]): 50 µg/mL (≈ 164 µM); inhibition of growth at 10 µM (CCRF-CEM): 22%; inhibition of growth at 10 µM (MDA-MB-468): 18.4%; inhibition of growth at 10 µM (HCC 2998): 27.4%; inhibition of growth at 10 µM (SK-MEL-2): 77.6%; inhibition of growth at 10 µM (A498): 28.9%
2 | 25 µg/mL (≈ 84.1 µM) | Cc1nc(NC(=O)NC2CCCCC2)sc1C(=O)NN | 28% | < 10% | > 13 mm | < 10% | 50 µg/mL (≈ 168 µM) | 99.5% | < 10% | inactive | 16.3% | < 10% | > 13 mm | 16% | 10.2% | < 10% | 200 µg/mL (≈ 673 µM) | 2.59% | < 10% | < 10% | 100 µg/mL (≈ 336 µM) | MIC (Escherichia coli [9]): 50 µg/mL (≈ 168 µM); inhibition of growth at 10 µM (SK-MEL-5): < 10%; inhibition of growth at 10 µM (HCT-15): 9.55%; MIC (Bacillus spizizenii [10]): 100 µg/mL (≈ 336 µM); zone of inhibition at 1000 µg/mL (Staphylococcus aureus [11]): > 13 mm; inhibition of growth at 10 µM (T47D): < 10%; MIC (Pseudomonas aeruginosa [12]): 100 µg/mL (≈ 336 µM); inhibition of growth at 10 µM (CCRF-CEM): < 10%; inhibition of growth at 10 µM (MDA-MB-468): 3.73%; inhibition of growth at 10 µM (HCC 2998): < 10%; inhibition of growth at 10 µM (SK-MEL-2): 29.3%; inhibition of growth at 10 µM (A498): < 10%
3 | 25 µg/mL (≈ 76.6 µM) | CCOC(=O)c1sc(NS(=O)(=O)c2ccccc2)nc1C | 93.1% | < 10% | > 13 mm | < 10% | 25 µg/mL (≈ 76.6 µM) | < 10% | < 10% | inactive | 43.1% | 3.91% | > 13 mm | 13% | < 10% | < 10% | 200 µg/mL (≈ 613 µM) | < 10% | < 10% | < 10% | 50 µg/mL (≈ 153 µM) | MIC (Escherichia coli [9]): 50 µg/mL (≈ 153 µM); inhibition of growth at 10 µM (SK-MEL-5): < 10%; inhibition of growth at 10 µM (HCT-15): < 10%; MIC (Bacillus spizizenii [10]): 100 µg/mL (≈ 306 µM); zone of inhibition at 1000 µg/mL (Staphylococcus aureus [11]): > 13 mm; inhibition of growth at 10 µM (T47D): < 10%; MIC (Pseudomonas aeruginosa [12]): 100 µg/mL (≈ 306 µM); inhibition of growth at 10 µM (CCRF-CEM): < 10%; inhibition of growth at 10 µM (MDA-MB-468): < 10%; inhibition of growth at 10 µM (HCC 2998): 72.5%; inhibition of growth at 10 µM (SK-MEL-2): 97.5%; inhibition of growth at 10 µM (A498): 11.6%

From ChEMBL document CHEMBL3124924, “Bifunctional ethyl 2-amino-4-methylthiazole-5-carboxylate derivatives: synthesis and in vitro biological evaluation as antimicrobial and anticancer agents” (2014)
